Among the data in ChEMBL document CHEMBL1141259, “Cytotoxic ent-kauranoids from the medicinal plant Isodon xerophilus” (J Nat Prod, 2007) are IC50 values, retold here.

As a reminder, the IC50 is the concentration at which inhibition is half-maximal. A lower IC50 goes with higher potency.

Holding throughout (format): functional, cell-based
The subject of one assay is K562. Nature of the assay: Cytotoxicity against human K562 cells after 48 hrs. The conditions noted are these: K562, 48 h. The gist of the method:
(§1)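 Human lines obtained from Shanghai Cell Bank and kept in RPMI1640 with hormone-free 15% heat-inactivated FBS, 2 mM glutamine, 100 U/mL penicillin G and 100 µg/mL streptomycin. Seeded in 96-well plates at 5 × 10^4 cells/mL (K562) or 4 × 10^4 cells/mL (MKN45, HepG2). Exposed to compounds for 48 h, then viability was read by CCK-8 at 450 and 650 nm. IC50 is from triplicate experiments.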

Another assay concerns MKN-45. Nature of the assay: Cytotoxicity against human MKN45 cells after 48 hrs. Particulars: MKN-45, 48 h. The procedure, abridged:
as §1

In another assay the test system is HepG2. Nature of the assay: Cytotoxicity against human HepG2 cells after 48 hrs. The conditions noted are these: HepG2, 48 h. The gist of the method: as §1

The structures appear in SMILES notation.

In the case of `C=C1C(=O)[C@]23[C@H](O)[C@H]1CC[C@H]2[C@]12[C@H](O)CCC(C)(C)[C@H]1[C@H](O)[C@]3(O)O[C@@H]2O` [HEBEIRUBESCENSINS G], the half-inhibitory concentration (IC50) in the assay with K562 is 5.3 µM; with MKN-45, greater than 10 µM; in the assay with HepG2, greater than 10 µM.

Regarding `C=C1C(=O)[C@]23[C@H](O)[C@H]1CC[C@H]2[C@@]12C(O)O[C@@]3(O)[C@@H](O)[C@@H]1C(C)(C)CC[C@H]2O` (stereo not given in full) [HEBEIRUBESCENSINS H], the IC50 is 5.3 µM with K562, greater than 10 µM in the assay on MKN-45 and greater than 10 µM in the assay with HepG2.

In the case of `C=C1C(=O)[C@]23[C@H](O)[C@H]1CC[C@H]2[C@]12CCC[C@@](C)(COC(C)=O)[C@H]1[C@H](O)[C@]3(O)OC2` [LONGIKAURIN B], the IC50 in the assay on K562 worked out at 1.6 µM; in the assay on MKN-45 it was 0.49 µM; in the assay on HepG2, 1.2 µM.

For the compound `C=C1C(=O)[C@]23C[C@H]1C[C@@H](O)[C@H]2[C@]12CCC[C@@](C)(COC(C)=O)[C@H]1[C@H](O)[C@]3(O)OC2` [LONGIKAURIN D], the IC50 amounted to 0.56 µM with K562, 0.34 µM in the assay on MKN-45 and 0.56 µM with HepG2.

As to `C=C1C(=O)[C@@]23[C@@H]4O[C@H]5O[C@@]2(O)[C@@H](O)[C@@H]2C(C)(C)CCC[C@]52[C@@H]3[C@@H](O)C[C@@H]14` [MACROCALIN B], the IC50 with K562, in the assay on MKN-45 and with HepG2 was greater than 10 µM in each case.

`C=C1C(=O)[C@]23C[C@H]1CC[C@H]2[C@@]12CO[C@@]3(O)[C@@H](O)[C@@H]1[C@](C)(COC(C)=O)[C@@H](O)C[C@H]2O` [MAOECRYSTAL I]: the IC50 with K562 was greater than 10 µM; in the assay with MKN-45, 1.3 µM; in the assay with HepG2, greater than 10 µM.

In the case of `C=C1C(=O)[C@]23[C@H](O)[C@H]1C[C@H](O)[C@H]2[C@]12CCCC(C)(C)[C@H]1C(=O)[C@]3(O)[C@H]2O` [PHYLLOSTACHYSIN A], the figures for the 50% inhibitory concentration (IC50) in the assay on K562 and in the assay with MKN-45 were 6.6 µM and 3 µM, respectively.

As to `C=C1C(=O)[C@@]23[C@@H]4OC5O[C@@]2(O)[C@@H](O)[C@@H]2C(C)(C)CC[C@@H](O)[C@]52[C@@H]3CC[C@@H]14` [PONICIDIN], the figures for the half-inhibitory concentration (IC50) with K562, in the assay with MKN-45 and in the assay on HepG2 were 1.3 µM, greater than 10 µM and 0.96 µM, respectively.

Consider `C=C1[C@@H](OC(C)=O)[C@]23[C@H](O)[C@H]1CC[C@H]2[C@]12CCCC(C)(C)[C@H]1[C@H](OC(C)=O)[C@]3(O)OC2` [RABDOTERNIN C], for which the half-maximal inhibitory concentration (IC50) with K562, with MKN-45 and in the assay with HepG2 was greater than 10 µM throughout.

In the case of `C=C1[C@@H](O)[C@]23[C@H](O)[C@H]1C[C@H](O)[C@H]2[C@]12CCCC(C)(C)[C@H]1[C@H](OC(C)=O)[C@]3(O)OC2` [RABDOTERNIN D], the IC50 with K562, with MKN-45 and in the assay on HepG2 was greater than 10 µM each time.

`C=C1C(=O)[C@]23[C@H](O)[C@H]1CC[C@H]2[C@@]12C(OC)O[C@@]3(O)[C@@H](O)[C@@H]1C(C)(C)CC[C@H]2O` (stereo not given in full) [RABDOTERNIN E]: the figures for the IC50 in the assay with K562, with MKN-45 and in the assay on HepG2 were 2.4 µM, greater than 10 µM and greater than 10 µM, respectively.

`C=C1C(=O)[C@]23[C@H](O)[C@H]1C[C@H](O)[C@H]2[C@]12CCCC(C)(C)[C@H]1[C@H](O)[C@]3(O)OC2` [ROSTHORIN A]: the 50% inhibitory concentration (IC50) is 0.33 µM in the assay on K562, 5.4 µM with MKN-45 and 6.4 µM in the assay with HepG2.

`C=C1C(=O)[C@]23C[C@H]1C[C@@H](O)[C@@H]2[C@@]1(CCC[C@@](C)(COC(C)=O)[C@H]1C=O)COC3=O` [TRICHORABDAL B]: the IC50 in the assay on K562, with MKN-45 and in the assay with HepG2 was greater than 10 µM in each case.

`C=C1C(=O)[C@@]23[C@@H]4O[C@H]5O[C@@]2(O)[C@@H](O)[C@@H]2C(C)(C)CCC[C@]52[C@@H]3[C@@H](OC(C)=O)C[C@@H]14` [XEROPHILUSIN A]: the values for the concentration for half-maximal inhibition (IC50) with K562, in the assay with MKN-45 and in the assay on HepG2 were 1.6 µM, greater than 10 µM and greater than 10 µM, respectively.

For `C=C1C(=O)[C@@]23[C@@H]4O[C@H]5O[C@@]2(O)[C@@H](O)[C@@H]2C(C)(C)CCC[C@]52[C@@H]3CC[C@@H]14` [XEROPHILUSIN B], the IC50 with K562 was 4.1 µM; with MKN-45 it was 0.4 µM; in the assay with HepG2, 3.9 µM.

For the compound `C=C1C(=O)[C@]23[C@H](O)[C@H]1CC[C@H]2[C@@]12CCC[C@@]4(C)CO[C@H]1O[C@@]3(O)[C@@H](O)[C@H]42` [XEROPHILUSIN D], the 50% inhibitory concentration (IC50) turned out to be 9 µM in the assay on K562, 3.9 µM with MKN-45 and 4.2 µM with HepG2.

With `C=C1C(=O)[C@]23[C@H](O)[C@H]1C[C@H](OC(C)=O)[C@H]2[C@]12CCCC(C)(C)[C@H]1C(=O)[C@]3(O)[C@H]2O` [XEROPHILUSIN F], the half-maximal inhibitory concentration (IC50) is 4.3 µM in the assay on K562, greater than 10 µM in the assay on MKN-45 and 4.9 µM in the assay on HepG2.

Take `C=C1C(=O)[C@]23C[C@H]1CC[C@H]2[C@@]12CO[C@@]3(O)[C@@H](O)[C@@H]1[C@](C)(COC(C)=O)CC[C@H]2O` [XEROPHILUSIN H]: the IC50 with K562, in the assay with MKN-45 and with HepG2 was greater than 10 µM in each case.

Take `C=C1C(=O)[C@@]23C(=O)[C@@H](O)[C@@H]4C(C)(C)CCC[C@@]4(C=O)[C@@H]2[C@@H](O)C[C@@H]1[C@H]3O` [XEROPHILUSIN II]: the half-maximal inhibitory concentration (IC50) in the assay with K562 was 1 µM; with MKN-45 it was greater than 10 µM; in the assay on HepG2 it was 4.5 µM.

On to `C=C1C(=O)[C@]23[C@H](O)[C@H]1CC[C@H]2[C@]12CCC[C@@](C)(CO)[C@H]1[C@H](O)[C@]3(O)OC2` [XEROPHILUSIN IV], for which the IC50 in the assay on K562, with MKN-45 and with HepG2 was greater than 10 µM in each case.

Consider `C=C1C(=O)[C@]23C[C@H]1CC[C@H]2[C@@]12CO[C@@]3(O)[C@@H](O)[C@@H]1C(C)(C)CC[C@H]2O` [XEROPHILUSIN I], for which the IC50 with K562 was 7.6 µM; in the assay on MKN-45, 6.2 µM; in the assay on HepG2 it was 4 µM.

`C=C1C(=O)[C@]23[C@H](O)[C@H]1C[C@H](OC(C)=O)[C@H]2[C@]12CCCC(C)(C)[C@H]1[C@H](O)[C@]3(O)OC2` [XEROPHILUSIN K]: the values for the IC50 in the assay with K562, with MKN-45 and in the assay with HepG2 were 1.4 µM, 5.6 µM and 2.2 µM, respectively.

`C=C1C(=O)[C@]23[C@H](O)[C@H]1CC[C@H]2[C@]12CCCC(C)(C)[C@H]1[C@H](O)[C@]3(O)OC2=O` [XEROPHILUSIN N]: the IC50 in the assay on K562 was 1.2 µM; in the assay on MKN-45 it was 4.8 µM; with HepG2, greater than 10 µM.

Take `C=C1C(=O)[C@]23[C@H](O)[C@H]1C[C@H](O)[C@H]2[C@@]12CO[C@@]3(O)[C@@H](O)[C@@H]1[C@](C)(COC(C)=O)CC[C@H]2O` [XEROPHILUSIN VI]: the IC50 in the assay on K562, in the assay on MKN-45 and in the assay with HepG2 was greater than 10 µM throughout.

Take `C=C1[C@@H](O)[C@]23[C@H](O)[C@H]1CC[C@H]2[C@@]12CO[C@@]3(O)[C@@H](O)[C@@H]1[C@](C)(CO)CC[C@H]2O` [XEROPHILUSIN V]: the IC50 with K562, in the assay with MKN-45 and in the assay on HepG2 was greater than 10 µM in each case.

Consider `COC[C@@H]1C(=O)[C@]23[C@H](O)[C@H]1C[C@H](OC(C)=O)[C@H]2[C@]12CCCC(C)(C)[C@H]1[C@H](O)[C@]3(O)OC2` [XEROPHILUSIN X1], for which the IC50 was 1.5 µM with K562, 3.9 µM with MKN-45 and 1.9 µM with HepG2.

`C=C1C(=O)[C@]23[C@H](O)[C@H]1C[C@H](OC(C)=O)[C@H]2[C@]12CCCC(C)(C)[C@H]1[C@H](O)[C@]3(O)O[C@@H]2OC` [XEROPHILUSIN XII]: the 50% inhibitory concentration (IC50) with K562 worked out at 3.6 µM; with MKN-45, 2.1 µM; in the assay with HepG2, 4.9 µM.

As for `C=C1C(=O)[C@]23[C@H](O)[C@H]1C[C@H](O)[C@H]2[C@]12CCCC(C)(C)[C@H]1[C@H](O)[C@]3(O)O[C@@H]2OC` [XEROPHILUSIN XI], the 50% inhibitory concentration (IC50) in the assay on K562, with MKN-45 and in the assay on HepG2 was greater than 10 µM each time.

For `C=C1[C@@H]2C[C@H](OC(C)=O)[C@H]3[C@]45CCCC(C)(C)[C@H]4[C@H](OC(C)=O)[C@](O)(OC5)[C@]3([C@@H]2O)[C@H]1O` [XEROPHILUSIN X], the half-inhibitory concentration (IC50) in the assay with K562, in the assay on MKN-45 and with HepG2 was greater than 10 µM in each case.

`C=C1C(=O)[C@]23[C@H](O)[C@H]1C[C@H](O)[C@H]2[C@]1(C=O)CCCC(C)(C)[C@H]1C(=O)[C@@H]3O` [XEROPHILUSINE I]: the results for the 50% inhibitory concentration (IC50) in the assay on K562, with MKN-45 and with HepG2 were 0.04 µM, 2.8 µM and 0.19 µM, respectively.

Regarding `CC(=O)O[C@H]1C[C@H]2C3=C(O[C@]4(CC3)C(=O)[C@@]35[C@@H]6O[C@H]7O[C@@]3(O)[C@@H](O)[C@@H]3C(C)(C)CCC[C@@]73[C@@H]5[C@@H](OC(C)=O)C[C@H]64)[C@@]34[C@@H]2O[C@H]2O[C@@]3(O)[C@@H](O)[C@@H]3C(C)(C)CCC[C@]23[C@H]14` [enanderinanin J], the half-maximal inhibitory concentration (IC50) in the assay with K562, in the assay with MKN-45 and in the assay on HepG2 was greater than 10 µM in each case.

For the compound `C=C1C(=O)[C@]23[C@H](O)[C@H]1CC[C@H]2[C@@]12CO[C@@]3(O)[C@@H](O)[C@@H]1[C@](C)(COC(C)=O)CC[C@H]2O` [xerophilusin G], the half-maximal inhibitory concentration (IC50) in the assay with K562, in the assay on MKN-45 and in the assay with HepG2 was greater than 10 µM in each case.
